How the values were obtained:
K562 = experiment: Cytotoxicity against human K562 cells by MTT assay; assay type: cell-based
Summary of the method: (§1)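 Human cell lines (SV40-immortalized microvascular endothelial HMEC-1 in MCDB 131 with 10% FCS, EGF, hydrocortisone, glutamine, Hepes; K562 in RPMI 1640 with 10% FCS, glutamine) exposed to serial compound dilutions 72 h at 37 °C, 5% CO2. MTT added 3 h; formazan dissolved in SDS/DMF buffer pH 4.7, read 550 nm (ref 650 nm). IC50 for 50% growth inhibition.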

[1] = Cytotoxicity against HMEC1 cells by MTT assay; assay type: cell-based; conditions: Homo sapiens, HMEC-1; summary of the method: as §1
Plasmodium falciparum [2] = experiment: Antimalarial activity against chloroquine-resistant Plasmodium falciparum W2 as LDH activity; assay type: functional, organism-based
Summary of the method: (§2)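 Asynchronous P. falciparum cultures (1–1.5% parasitaemia, 1% final hematocrit) exposed to serial dilutions for 72 h at 37 °C under 1% O2/5% CO2/94% N2. Compounds dissolved in water or DMSO, diluted in medium (final DMSO <1%). Growth read as pLDH activity (OD650, modified Makler method). IC50 given as mean ± SD of at least three experiments in duplicate.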

[3] = Ratio of IC50 for chloroquine-resistant Plasmodium falciparum W2 to IC50 for chloroquine-sensitive Plasmodium falciparum D10; assay type: functional
[4] = Cytotoxicity against mouse WEHI13 cells by MTT assay; assay type: cell-based
Summary of the method: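 Murine WEHI clone 13 fibrosarcoma cells in RPMI 1640 with 10% FCS and glutamine, treated with serial compound dilutions 72 h at 37 °C, 5% CO2. MTT added for 3 h, formazan solubilized in SDS/DMF lysing buffer pH 4.7, absorbance 550 nm against 650 nm reference. IC50 is dose giving 50% growth inhibition.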

Plasmodium falciparum [5] = experiment: Relative selectivity against Plasmodium falciparum D10 as IC50 ratio compared to chloroquine; assay type: functional
Summary of the method: (§3)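 Asynchronous P. falciparum cultures (D-10 or W-2; 1–1.5% parasitaemia, 1% haematocrit) incubated 72 h at 37 °C under 1% O2/5% CO2/94% N2 with serial drug dilutions (water or DMSO, final DMSO <1%). Growth read as pLDH activity at OD650. Chloroquine IC50 divided by compound IC50 within each experiment, ratios averaged.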

Plasmodium falciparum [6] = experiment: Relative selectivity against Plasmodium falciparum W2 as IC50 ratio compared to chloroquine; assay type: functional; summary of the method: as §3
Plasmodium falciparum [7] = experiment: Antimalarial activity against chloroquine-sensitive Plasmodium falciparum D10 as LDH reporter activity; assay type: functional, organism-based; summary of the method: as §2

SMILES: CCN(CC)Cc1cc(-c2ccccc2)n(Nc2ccnc3cc(Cl)ccc23)c1C
- IC50 (K562): 3.62 µM
- IC50 [1]: 16.7 µM
- IC50 (Plasmodium falciparum [2]): 0.0592 µM
- Ratio IC50 [3]: 1.4
- IC50 [4]: 4.38 µM
- Ratio IC50 (Plasmodium falciparum [5]): 0.7
- Ratio IC50 (Plasmodium falciparum [6]): 9.9
- IC50 (Plasmodium falciparum [7]): 0.0427 µM

SMILES: CCN(CC)Cc1cc(-c2ccc(Cl)cc2)n(Nc2ccnc3cc(Cl)ccc23)c1C
- IC50 [1]: 5.81 µM
- IC50 (Plasmodium falciparum [2]): 0.0425 µM
- Ratio IC50 [3]: 1.6
- IC50 [4]: 1.45 µM
- Ratio IC50 (Plasmodium falciparum [5]): 0.9
- Ratio IC50 (Plasmodium falciparum [6]): 18.5
- IC50 (Plasmodium falciparum [7]): 0.0261 µM

SMILES: Cc1c(CNC(C)(C)C)cc(-c2ccccc2)n1Nc1ccnc2cc(Cl)ccc12
- IC50 (Plasmodium falciparum [2]): 1.18 µM
- Ratio IC50 [3]: 18.5
- Ratio IC50 (Plasmodium falciparum [5]): 0.4
- Ratio IC50 (Plasmodium falciparum [6]): 0.7
- IC50 (Plasmodium falciparum [7]): 0.0635 µM

SMILES: CCN(CC)CCCC(C)Nc1ccnc2cc(Cl)ccc12 (stereo not given) [CHLOROQUINE]
- IC50 (K562): 29 µM
- IC50 [1]: > 32 µM
- IC50 [4]: > 38 µM

SMILES: Oc1cc(Nc2ccnc3cc(Cl)ccc23)ccc1CNC[C@@H]1CCCN2CCCC[C@H]12
- IC50 [1]: 7.94 µM
- IC50 (Plasmodium falciparum [2]): 0.0143 µM
- IC50 [4]: 4.43 µM
- Ratio IC50 (Plasmodium falciparum [5]): 2.8
- Ratio IC50 (Plasmodium falciparum [6]): 22
- IC50 (Plasmodium falciparum [7]): 0.0085 µM

SMILES: CCN(CC)Cc1cc(C)n(Nc2ccnc3cc(Cl)ccc23)c1C
- IC50 (Plasmodium falciparum [2]): 0.193 µM
- Ratio IC50 [3]: 2.8
- Ratio IC50 (Plasmodium falciparum [5]): 0.2
- Ratio IC50 (Plasmodium falciparum [6]): 1.2
- IC50 (Plasmodium falciparum [7]): 0.069 µM

SMILES: Cc1c(CNC[C@@H]2CCCN3CCCC[C@H]23)cc(-c2ccccc2)n1Nc1ccnc2cc(Cl)ccc12
- IC50 (K562): 1.68 µM
- IC50 [1]: 13.5 µM
- IC50 (Plasmodium falciparum [2]): 0.515 µM
- Ratio IC50 [3]: 14.1
- IC50 [4]: 7.44 µM
- Ratio IC50 (Plasmodium falciparum [5]): 0.8
- Ratio IC50 (Plasmodium falciparum [6]): 1.1
- IC50 (Plasmodium falciparum [7]): 0.0365 µM

SMILES: Cc1cc(CNC[C@@H]2CCCN3CCCC[C@H]23)c(C)n1Nc1ccnc2cc(Cl)ccc12
- IC50 [1]: 5.4 µM
- IC50 (Plasmodium falciparum [2]): 0.0534 µM
- Ratio IC50 [3]: 0.8
- IC50 [4]: 5.51 µM
- Ratio IC50 (Plasmodium falciparum [5]): 0.4
- Ratio IC50 (Plasmodium falciparum [6]): 3.1
- IC50 (Plasmodium falciparum [7]): 0.0707 µM

SMILES: Cc1c(CN2CCCC2)cc(-c2ccc(Cl)cc2)n1Nc1ccnc2cc(Cl)ccc12
- IC50 [1]: 7.18 µM
- IC50 (Plasmodium falciparum [2]): 0.0496 µM
- Ratio IC50 [3]: 1.6
- IC50 [4]: 2.06 µM
- Ratio IC50 (Plasmodium falciparum [5]): 0.8
- Ratio IC50 (Plasmodium falciparum [6]): 15.8
- IC50 (Plasmodium falciparum [7]): 0.0307 µM

SMILES: CCN(CC)Cc1ccc(Nc2ccnc3cc(Cl)ccc23)cc1O [ISOQUINE]
- IC50 (Plasmodium falciparum [2]): 0.0302 µM
- Ratio IC50 [3]: 1.3
- Ratio IC50 (Plasmodium falciparum [5]): 1.3
- Ratio IC50 (Plasmodium falciparum [6]): 17.6
- IC50 (Plasmodium falciparum [7]): 0.0237 µM

SMILES: Oc1cc(Nc2ccnc3cc(Cl)ccc23)ccc1CNCCC12CCCN1CCC2
- IC50 (Plasmodium falciparum [2]): 0.153 µM
- Ratio IC50 [3]: 1.7
- IC50 [4]: 12.2 µM
- Ratio IC50 (Plasmodium falciparum [5]): 0.3
- Ratio IC50 (Plasmodium falciparum [6]): 2.1
- IC50 (Plasmodium falciparum [7]): 0.0903 µM

SMILES: Cc1c(CN2CCCC2)cc(-c2ccccc2)n1Nc1ccnc2cc(Cl)ccc12
- IC50 (K562): 2.92 µM
- IC50 [1]: 12.9 µM
- IC50 (Plasmodium falciparum [2]): 0.14 µM
- Ratio IC50 [3]: 3.3
- IC50 [4]: 3.88 µM
- Ratio IC50 (Plasmodium falciparum [5]): 0.7
- Ratio IC50 (Plasmodium falciparum [6]): 4.2
- IC50 (Plasmodium falciparum [7]): 0.0429 µM

SMILES: Cc1cc(CNCC23CCCN2CCC3)c(C)n1Nc1ccnc2cc(Cl)ccc12
- IC50 (Plasmodium falciparum [2]): 0.358 µM
- Ratio IC50 [3]: 1.6
- Ratio IC50 (Plasmodium falciparum [5]): 0.1
- Ratio IC50 (Plasmodium falciparum [6]): 0.5
- IC50 (Plasmodium falciparum [7]): 0.222 µM

SMILES: Oc1cc(Nc2ccnc3cc(Cl)ccc23)ccc1CNCC12CCCN1CCC2
- IC50 (Plasmodium falciparum [2]): 0.077 µM
- Ratio IC50 [3]: 0.9
- Ratio IC50 (Plasmodium falciparum [5]): 0.4
- Ratio IC50 (Plasmodium falciparum [6]): 2.2
- IC50 (Plasmodium falciparum [7]): 0.0819 µM

SMILES: Cc1cc(CN2CCCC2)c(C)n1Nc1ccnc2cc(Cl)ccc12
- IC50 (Plasmodium falciparum [2]): 0.336 µM
- Ratio IC50 [3]: 4.2
- Ratio IC50 (Plasmodium falciparum [5]): 0.2
- Ratio IC50 (Plasmodium falciparum [6]): 0.7
- IC50 (Plasmodium falciparum [7]): 0.0807 µM

SMILES: Cc1c(CNCC[C@@H]2CCCN3CCCC[C@H]23)cc(-c2ccccc2)n1Nc1ccnc2cc(Cl)ccc12
- IC50 (K562): 2.61 µM
- IC50 [1]: 14.6 µM
- IC50 (Plasmodium falciparum [2]): 0.776 µM
- Ratio IC50 [3]: 5
- IC50 [4]: 7.22 µM
- Ratio IC50 (Plasmodium falciparum [5]): 0.2
- Ratio IC50 (Plasmodium falciparum [6]): 0.8
- IC50 (Plasmodium falciparum [7]): 0.154 µM

SMILES: Cc1cc(CNC(C)(C)C)c(C)n1Nc1ccnc2cc(Cl)ccc12
- IC50 (Plasmodium falciparum [2]): 0.255 µM
- Ratio IC50 [3]: 5.3
- Ratio IC50 (Plasmodium falciparum [5]): 0.3
- Ratio IC50 (Plasmodium falciparum [6]): 0.9
- IC50 (Plasmodium falciparum [7]): 0.0486 µM

SMILES: Clc1ccc2c(Nc3ccc(CNC[C@@H]4CCCN5CCCC[C@H]45)c(Cl)c3)ccnc2c1
- IC50 [1]: 5.52 µM
- IC50 (Plasmodium falciparum [2]): 0.0288 µM
- Ratio IC50 [3]: 1.2
- IC50 [4]: 2.77 µM
- Ratio IC50 (Plasmodium falciparum [5]): 1.8
- Ratio IC50 (Plasmodium falciparum [6]): 28
- IC50 (Plasmodium falciparum [7]): 0.0236 µM
